24 compounds from ChEMBL document CHEMBL4251698, “Mitigating the Metabolic Liability of Carbonyl Reduction: Novel Calpain Inhibitors with P1' Extension” (ACS Med Chem Lett, 2018) can be followed below.

Data set [1] addresses T1, Calpain-1 catalytic subunit (Homo sapiens, UniProt P07384).
T1 sequence (P07384 whole entry): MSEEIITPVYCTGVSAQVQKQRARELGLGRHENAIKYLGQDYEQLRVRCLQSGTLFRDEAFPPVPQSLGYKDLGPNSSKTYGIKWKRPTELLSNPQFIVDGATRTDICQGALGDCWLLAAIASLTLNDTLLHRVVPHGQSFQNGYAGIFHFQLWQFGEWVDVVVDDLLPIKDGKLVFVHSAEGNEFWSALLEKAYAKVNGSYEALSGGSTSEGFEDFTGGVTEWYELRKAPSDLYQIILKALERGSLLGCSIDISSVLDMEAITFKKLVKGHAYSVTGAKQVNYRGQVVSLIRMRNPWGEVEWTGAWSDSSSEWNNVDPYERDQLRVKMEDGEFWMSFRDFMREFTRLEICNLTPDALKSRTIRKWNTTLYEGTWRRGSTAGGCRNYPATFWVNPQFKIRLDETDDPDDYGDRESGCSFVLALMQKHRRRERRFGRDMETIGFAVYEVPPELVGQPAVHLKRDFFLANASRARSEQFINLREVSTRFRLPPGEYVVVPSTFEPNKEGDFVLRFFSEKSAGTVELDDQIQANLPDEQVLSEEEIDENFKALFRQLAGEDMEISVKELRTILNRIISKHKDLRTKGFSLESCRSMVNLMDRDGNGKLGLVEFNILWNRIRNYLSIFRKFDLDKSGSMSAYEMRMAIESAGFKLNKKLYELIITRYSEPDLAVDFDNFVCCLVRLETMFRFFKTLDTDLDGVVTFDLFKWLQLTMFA
Kind of data set: Inhibition of human erythrocyte calpain 1 using Suc-Leu-Tyr-AMC as substrate by fluorescence assay.

A short description of data set [2]: Inhibition of calpain in rat hippocampal slices assessed as reduction in NMDA-induced intracellular spectrin cleavage. Type of data set: cell-based. In a few lines: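 Rat hippocampal slice cultures were challenged with NMDA. The read-out was prevention of intracellular spectrin cleavage, and IC50 values were derived.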
Data set [3] in a line: Intrinsic clearance in human liver cytosol at 0.5 uM measured after 15 mins in presence of NADPH by spectrometric method. Format: ADME, subcellular. To be noted: read-out: CLH. In a few lines: (§1)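 Test compound incubated with monkey or human liver cytosol and percent parent lost over time followed. Intrinsic clearance calculated from this depletion, in µL/min/mg; ranges adjusted to hepatic plasma flow of the species.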

The nature of data set [4]: Clearance in rat hepatocytes. Type of data set: ADME, cell-based, Hepatocyte.
A short description of data set [5]: Clearance in human hepatocytes. Type of data set: ADME, cell-based, Hepatocyte.
A short description of data set [6]: Intrinsic clearance in cynomolgus monkey liver cytosol at 0.5 uM measured after 15 mins in presence of NADPH by spectrometric method. Type of data set: ADME, subcellular, Macaca fascicularis. To be noted: read-out: CLH. In a few lines: as §1

As a reminder, the Ki is a measure of affinity in units of concentration, obtained from inhibition or displacement. In the case of `O=C(NC1CCC1)C(=O)C(Cc1ccccc1)NC(=O)c1cccnc1-n1ccc(-c2ccccc2)n1` (stereo not given), in data set [1], the Ki was 490 nM.

`O=C(NOCCN1CCOCC1)C(=O)C(Cc1ccccc1)NC(=O)c1cccnc1-n1ccc(-c2ccccc2)n1` (stereo not given): the Ki in data set [1] worked out at 265 nM.

`CNC(=O)C(=O)C(Cc1ccccc1)NC(=O)c1cccnc1-n1ccc(-c2ccccc2)n1` (stereo not given) had an inhibition constant Ki in data set [1] of 380 nM.

Turning to `N#CCNC(=O)C(=O)C(Cc1ccccc1)NC(=O)c1cccnc1-n1ccc(-c2ccccc2)n1` (stereo not given), the Ki in data set [1] was 950 nM.

One may read the IC50 as the midpoint of a concentration-inhibition curve. For the compound `O=C(NC1CC1)C(=O)C(Cc1ccccc1)NC(=O)c1cccnc1-n1ccc(-c2ccccc2)n1` (stereo not given), in data set [2], the half-maximal inhibitory concentration (IC50) turned out to be 750 nM. For the same compound, the inhibitory constant (Ki) in data set [1] amounted to 205 nM.

As to `C=CCNC(=O)C(=O)C(Cc1ccccc1)NC(=O)c1cccnc1-n1ccc(-c2ccccc2)n1` (stereo not given), the inhibitory constant (Ki) in data set [1] came to 470 nM.

The compound `O=C(NOC1CCC1)C(=O)C(Cc1ccccc1)NC(=O)c1cccnc1-n1ccc(-c2ccccc2)n1` (stereo not given) displayed an inhibition constant (Ki) in data set [1] of 150 nM.

Turning to `CCCONC(=O)C(=O)C(Cc1ccccc1)NC(=O)c1cccnc1-n1ccc(-c2ccccc2)n1` (stereo not given), the Ki in data set [1] is 75 nM.

Compound `C=CCONC(=O)C(=O)C(Cc1ccccc1)NC(=O)c1cccnc1-n1ccc(-c2ccccc2)n1` (stereo not given) registered a Ki in data set [1] of 185 nM.

In turn, `O=C(NCCc1ccccc1)C(=O)C(Cc1ccccc1)NC(=O)c1cccnc1-n1ccc(-c2ccccc2)n1` (stereo not given) displayed a Ki in data set [1] of 330 nM.

In data set [1], `CC1(NC(=O)C(=O)C(Cc2ccccc2)NC(=O)c2cccnc2-n2ccc(-c3ccccc3)n2)CC1` (stereo not given) came in with a Ki of more than 5000 nM.

For `O=C(NCc1nc2ccccc2o1)C(=O)C(Cc1ccccc1)NC(=O)c1cccnc1-n1ccc(-c2ccccc2)n1` (stereo not given), the inhibition constant (Ki) in data set [1] is 210 nM.

On to `CC(C)NC(=O)C(=O)C(Cc1ccccc1)NC(=O)c1cccnc1-n1ccc(-c2ccccc2)n1` (stereo not given), for which affinity in data set [1] was put at a Ki of 2600 nM.

Regarding `CONC(=O)C(=O)C(Cc1ccccc1)NC(=O)c1cccnc1-n1ccc(-c2ccccc2)n1` (stereo not given), in data set [2], the IC50 turned out to be 2150 nM. The compound further returned a Ki in data set [1] of 120 nM.

`O=C(NOCC1CC1)C(=O)C(Cc1ccccc1)NC(=O)c1cccnc1-n1ccc(-c2ccccc2)n1` (stereo not given): in data set [1], the inhibition constant Ki came to 90 nM.

For the compound `CCONC(=O)C(=O)C(Cc1ccccc1)NC(=O)c1cccnc1-n1ccc(-c2ccccc2)n1` (stereo not given), the microsomal CLint at […], 0.5 µM in data set [3] and in data set [6] was less than 1 µL/min/mg throughout. Further, the figures for the CLH in data set [4] and in data set [5] were 32 µL/min/mg and 10 µL/min/mg, respectively. In data set [1], this compound showed an inhibition constant Ki of 110 nM.

For the compound `CN(C)CCONC(=O)C(=O)C(Cc1ccccc1)NC(=O)c1cccnc1-n1ccc(-c2ccccc2)n1` (stereo not given), the Ki in data set [1] is 1060 nM.

As for `O=C(NOC1CCCC1)C(=O)C(Cc1ccccc1)NC(=O)c1cccnc1-n1ccc(-c2ccccc2)n1` (stereo not given), the affinity in data set [1], expressed as Ki, was 120 nM.

On to `CCCNC(=O)C(=O)C(Cc1ccccc1)NC(=O)c1cccnc1-n1ccc(-c2ccccc2)n1` (stereo not given), for which, in data set [1], the affinity corresponds to a Ki of 480 nM.

With `O=C(NCc1ccccc1)C(=O)C(Cc1ccccc1)NC(=O)c1cccnc1-n1ccc(-c2ccccc2)n1` (stereo not given), the inhibitory constant (Ki) in data set [1] was determined as 110 nM.

In data set [1], `O=C(NC1CCCC1)C(=O)C(Cc1ccccc1)NC(=O)c1cccnc1-n1ccc(-c2ccccc2)n1` (stereo not given) came in with an inhibitory constant (Ki) of 1350 nM.

`CCNC(=O)C(=O)C(Cc1ccccc1)NC(=O)c1cccnc1-n1ccc(-c2ccccc2)n1` (stereo not given) displayed an inhibition constant Ki in data set [1] of 690 nM.

`O=C(NCC1CC1)C(=O)C(Cc1ccccc1)NC(=O)c1cccnc1-n1ccc(-c2ccccc2)n1` (stereo not given) had an inhibition constant Ki in data set [1] of 550 nM.

Regarding `CC(C)ONC(=O)C(=O)C(Cc1ccccc1)NC(=O)c1cccnc1-n1ccc(-c2ccccc2)n1` (stereo not given), the Ki in data set [1] stood at 220 nM.
